From article PMC9476207 (ACS Omega, 2022)

Experiments:
Experiment in all cases: NCI-60 single-dose antiproliferative screen
Format in all cases: cell-based
SNB-75 = conditions: Homo sapiens, SNB-75, 48 h, read-out: growth percent
Procedure, shortened: (§1)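 Cells grown in RPMI 1640 with 5% FBS and 2 mM L-glutamine, plated and held 24 h at 37 °C; time-zero plates TCA-fixed. DMSO stocks were diluted in gentamicin-containing medium to a final 10^-5 M, with a DMSO-only control. Exposure 48 h, 5% CO2. Adherent cells TCA-fixed 1 h at 4 °C, stained with 0.4% SRB, solubilised in 10 mM Trizma base, read at 515 nm. Growth percent derived from ODtzero, ODtest and ODctrl.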

MOLT-4 = conditions: Homo sapiens, MOLT-4, 48 h, read-out: growth percent
Procedure, shortened: (§2)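 NCI-60 protocol. Lines were grown in RPMI 1640 with 5% FBS and 2 mM L-glutamine, plated and incubated 24 h at 37 °C; time-zero plates were TCA-fixed. The test compound was dissolved in DMSO, diluted in medium with 50 μg/mL gentamicin and given once at a final 10^-5 M (DMSO control) for 48 h. Cells were fixed with cold TCA (1 h, 4 °C) and stained with 0.4% SRB in 1% acetic acid for 10 min. Dye was dissolved in 10 mM Trizma base and read at 515 nm. Growth percent was calculated from time-zero, test and control ODs.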

HT29 = conditions: Homo sapiens, HT-29, 48 h, read-out: growth percent
Procedure, shortened: as §2

HCT-15 = conditions: Homo sapiens, HCT-15, 48 h, read-out: growth percent
Procedure, shortened: as §2

MDA-MB-435 = conditions: Homo sapiens, MDA-MB-435, 48 h, read-out: growth percent
Procedure, shortened: as §2

NCI-H460 = conditions: Homo sapiens, NCI-H460, 48 h, read-out: growth percent
Procedure, shortened: as §2

OVCAR-8 = conditions: Homo sapiens, OVCAR-8, 48 h, read-out: growth percent
Procedure, shortened: as §2

UACC-257 = conditions: Homo sapiens, UACC-257, 48 h, read-out: growth percent
Procedure, shortened: as §1

SNB-19 = conditions: Homo sapiens, SNB-19, 48 h, read-out: growth percent
Procedure, shortened: as §1

NCI-H23 = conditions: Homo sapiens, NCI-H23, 48 h, read-out: growth percent
Procedure, shortened: as §2

OVCAR-3 = conditions: Homo sapiens, OVCAR-3, 48 h, read-out: growth percent
Procedure, shortened: as §2

ACHN = conditions: Homo sapiens, 48 h, read-out: growth percent
Procedure, shortened: as §2

UO-31 = conditions: Homo sapiens, UO-31, 48 h, read-out: growth percent
Procedure, shortened: as §1

HS 578T = conditions: Homo sapiens, 48 h, read-out: growth percent
Procedure, shortened: as §2

UACC-62 = conditions: Homo sapiens, UACC-62, 48 h, read-out: growth percent
Procedure, shortened: as §1

NCI-H226 = conditions: Homo sapiens, NCI-H226, 48 h, read-out: growth percent
Procedure, shortened: as §2

T-47D = conditions: Homo sapiens, T47D, 48 h, read-out: growth percent
Procedure, shortened: as §1

COLO205 = conditions: Homo sapiens, COLO 205, 48 h, read-out: growth percent
Procedure, shortened: as §2

U251 = conditions: Homo sapiens, U-251, 48 h, read-out: growth percent
Procedure, shortened: as §1

SF-539 = conditions: Homo sapiens, SF-539, 48 h, read-out: growth percent
Procedure, shortened: as §1

| SMILES | activity at 10 µM (SNB-75) [%] | activity at 10 µM (MOLT-4) [%] | activity at 10 µM (HT29) [%] | activity at 10 µM (HCT-15) [%] | activity at 10 µM (MDA-MB-435) [%] | activity at 10 µM (NCI-H460) [%] | activity at 10 µM (OVCAR-8) [%] | activity at 10 µM (UACC-257) [%] | activity at 10 µM (SNB-19) [%] | activity at 10 µM (NCI-H23) [%] | activity at 10 µM (OVCAR-3) [%] | activity at 10 µM (ACHN) [%] | activity at 10 µM (UO-31) [%] | activity at 10 µM (HS 578T) [%] | activity at 10 µM (UACC-62) [%] | activity at 10 µM (NCI-H226) [%] | activity at 10 µM (T-47D) [%] | activity at 10 µM (COLO205) [%] | activity at 10 µM (U251) [%] | activity at 10 µM (SF-539) [%] |
| --- | --- | --- | --- | --- | --- | --- | --- | --- | --- | --- | --- | --- | --- | --- | --- | --- | --- | --- | --- | --- |
| COc1cc(CNC(=O)CCCC/C=C/C(C)C)ccc1OCc1cn(-c2ccc(Cl)cc2)nn1 [14a, (E)-N-(4-((1-(4-Chlorophenyl)-1H-1,2,3-triazol-4-yl)methoxy)-3-methoxybenzyl)-8-methylnon-6-enamide] | 76.4 | 82 | 88.4 | 91.8 | 99.3 | 79.9 | 79 | 91.6 | 87.7 | 78.7 | 105 | 59.7 | 76.6 | 90.3 | 67.8 | 70.4 | 71 | 108 | 86.9 | 87.1 |
| COc1cc(CNC(=O)CCCC/C=C/C(C)C)ccc1OCc1cn(-c2cccc(Cl)c2)nn1 [14b, (E)-N-(4-((1-(3-Chlorophenyl)-1H-1,2,3-triazol-4-yl)methoxy)-3-methoxybenzyl)-8-methylnon-6-enamide] | 75.8 | 92.8 | 99.2 | 91.3 | 98.6 | 84.1 | 57.2 | 90.1 | 60 | 87.2 | 84.4 | 73 | 72.2 | 74.8 | 75 | 86.5 | 81.1 | 102 | 69.1 | 82 |
| COc1cc(CNC(=O)CCCC/C=C/C(C)C)ccc1OCc1cn(-c2ccccc2Cl)nn1 [14c, (E)-N-(4-((1-(2-Chlorophenyl)-1H-1,2,3-triazol-4-yl)methoxy)-3-methoxybenzyl)-8-methylnon-6-enamide] | 87.3 | 81 | 98.2 | 94.1 | 103 | 101 | 89.6 | 87.9 | 89.7 | 93.6 | 101 | 74.1 | 75.2 | 97.2 | 73.3 | 81.8 | 74.3 | 106 | 85.7 | 104 |
| COc1cc(CNC(=O)CCCC/C=C/C(C)C)ccc1OCc1cn(-c2ccc(Cl)c(Cl)c2)nn1 [14d, (E)-N-(4-((1-(3,4-Dichlorophenyl)-1H-1,2,3-triazol-4-yl)methoxy)-3-methoxybenzyl)-8-methylnon-6-enamide] | 79.1 | 86.4 | 99.4 | 93.6 | 94.2 | 101 | 91 | 89.2 | 87.3 | 93.2 | 92.4 | – | 103 | 84 | 75.6 | 76.6 | 87 | 111 | 91.9 | 96.1 |
